Assay results from ChEMBL document CHEMBL5634203, “A Tiny Pocket Packs a Punch: Leveraging Pyridones for the Discovery of CNS-Penetrant Aza-indazole IRAK4 Inhibitors” (ACS Med Chem Lett, 2024).
Converted amounts (≈) assume the structure as drawn.

Experiments:
[1] = Kinetic solubility of compound in DMSO at pH 6.8 incubated for 24 hrs; format: physicochemical; settings: read-out: Kinetic_solubility
In short: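 Kinetic solubility assay at pH 6.8. Arithmetic mean of at least two experiments.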

[2] = Lipophilicity, log D of the compound at pH 7.4; format: physicochemical; settings: buffer
[3] = Intrinsic clearance in human hepatocytes; format: ADME, cell-based, Hepatocyte
In short: (§1)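 Intrinsic clearance measured in human liver microsomes and in human hepatocytes and reported as scaled values. Arithmetic mean of at least two experiments.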

[4] = Intrinsic clearance in human liver microsomes; format: ADME, Microsome; settings: read-out: CLH; in short: as §1
[5] = Plasma protein binding in rat assessed as unbound fraction; format: ADME, cell-free
[6] = Plasma protein binding in human assessed as unbound fraction; format: ADME, cell-free
[7] = Unbound brain-to-plasma concentration ratio in Sprague-Dawley rat brain at 1 mg/kg, iv by LC-MS/MS analysis; format: ADME, organism-based; settings: read-out: K(p,uu,brain)
In short: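 Male Sprague Dawley rats dosed by infusion as a cassette. Total drug measured in brain (Cb) and plasma (Cp). Kpu,u calculated as (Cb×Fub)/(Cp×Fup), using the unbound fractions in brain and in plasma.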

[8] = Clearance in Sprague-Dawley rat measured for 4 hrs by LC-MS/MS analysis; format: ADME; settings: in vivo
In short: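 Male Sprague Dawley rats dosed by infusion. Clearance measured during the cassette Kpu,u procedure.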

Mus musculus [9] = test: Anti-inflammatory activity in po dosed C57BL/6 mouse assessed increase in LPS-induced IL-10 level in plasma preincubated with compound for 60 mins followed by LPS-induction and measured after 90 mins by ELISA analysis; settings: dose 10-100 mg/kg, time 150.0 min
Mus musculus [10] = test: Anti-inflammatory activity in po dosed C57BL/6 mouse assessed reduction in LPS-induced TNFalpha level in brain preincubated with compound for 60 mins followed by LPS-induction and measured after 90 mins by ELISA analysis; format: functional, organism-based; settings: dose 10-100 mg/kg, time 150.0 min
In short: (§2)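 Mice dosed orally with vehicle (0 mpk) or 10, 30 or 100 mpk, 60 min before intraperitoneal LPS. Cytokine levels and free drug concentration in plasma and brain taken 90 min after LPS. Each dose group compared by one-way ANOVA with the vehicle group given i.p. LPS.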

Mus musculus [11] = test: Anti-inflammatory activity in po dosed C57BL/6 mouse assessed reduction in LPS-induced IL-1beta level in plasma preincubated with compound for 60 mins followed by LPS-induction and measured after 90 mins by ELISA analysis; format: functional, organism-based; settings: dose 10-100 mg/kg, time 150.0 min; in short: as §2
Mus musculus [12] = test: Anti-inflammatory activity in po dosed C57BL/6 mouse assessed reduction in LPS-induced IL-6 level in plasma preincubated with compound for 60 mins followed by LPS-induction and measured after 90 mins by ELISA analysis; format: functional, organism-based; settings: dose 10-100 mg/kg, time 150.0 min; in short: as §2
Mus musculus [13] = test: Anti-inflammatory activity in po dosed C57BL/6 mouse assessed reduction in LPS-induced IL-1beta level in brain preincubated with compound for 60 mins followed by LPS-induction and measured after 90 mins by ELISA analysis; format: functional, organism-based; settings: dose 10-100 mg/kg, time 150.0 min; in short: as §2
Mus musculus [14] = test: Anti-inflammatory activity in po dosed C57BL/6 mouse assessed reduction in LPS-induced KC-GRO level in plasma preincubated with compound for 60 mins followed by LPS-induction and measured after 90 mins by ELISA analysis; format: functional, organism-based; settings: dose 10-100 mg/kg, time 150.0 min; in short: as §2
Mus musculus [15] = test: Anti-inflammatory activity in po dosed C57BL/6 mouse assessed reduction in LPS-induced MCP-1 level in brain preincubated with compound for 60 mins followed by LPS-induction and measured after 90 mins by ELISA analysis; format: functional, organism-based; settings: dose 10-100 mg/kg, time 150.0 min; in short: as §2
Mus musculus [16] = test: Anti-inflammatory activity in po dosed C57BL/6 mouse assessed reduction in LPS-induced MCP-1 level in plasma preincubated with compound for 60 mins followed by LPS-induction and measured after 90 mins by ELISA analysis; format: functional, organism-based; settings: dose 10-100 mg/kg, time 150.0 min; in short: as §2
Mus musculus [17] = test: Anti-inflammatory activity in po dosed C57BL/6 mouse assessed reduction in LPS-induced TNFalpha level in plasma preincubated with compound for 60 mins followed by LPS-induction and measured after 90 mins by ELISA analysis; format: functional, organism-based; settings: dose 10-100 mg/kg, time 150.0 min; in short: as §2
Mus musculus [18] = test: Anti-inflammatory activity in po dosed C57BL/6 mouse assessed reduction in LPS-induced KC-GRO level in brain preincubated with compound for 60 mins followed by LPS-induction and measured after 90 mins by ELISA analysis; format: functional, organism-based; settings: dose 10-100 mg/kg, time 150.0 min; in short: as §2
Mus musculus [19] = test: Anti-inflammatory activity in po dosed C57BL/6 mouse assessed reduction in LPS-induced IL-6 level in brain preincubated with compound for 60 mins followed by LPS-induction and measured after 90 mins by ELISA analysis; format: functional, organism-based; settings: dose 10-100 mg/kg, time 150.0 min; in short: as §2

solubility kinetic at 24 h [1] | logD [2] | CLH [3] | microsomal CLint [4] | fraction unbound [5] | fraction unbound [6] | Kp uu [7] | clearance [8] | SMILES | Activity (Mus musculus [9]) | Activity (Mus musculus [10]) | Activity (Mus musculus [11]) | Activity (Mus musculus [12]) | Activity (Mus musculus [13]) | Activity (Mus musculus [14]) | Activity (Mus musculus [15]) | Activity (Mus musculus [16]) | Activity (Mus musculus [17]) | Activity (Mus musculus [18]) | Activity (Mus musculus [19])
25 µg/mL (≈ 53.5 µM) | 2.54 | 3 µL/min/mg | < 5.3 µL/min/mg | 0.0718 | 0.0594 | 0.7 | 43 mL/min/kg | CC(C)Oc1nc2nn(C34COC(C)(C3)C4)cc2cc1C(=O)Nc1cccn([C@H]2C[C@H]2F)c1=O | – | – | – | – | – | – | – | – | – | – | –
56 µg/mL (≈ 120 µM) | 2.74 | 3.8 µL/min/mg | < 5.3 µL/min/mg | 0.047 | 0.0232 | – | – | CC(C)Oc1cc2nn(C34COC(C)(C3)C4)cc2cc1C(=O)Nc1cccn([C@H]2C[C@H]2F)c1=O | – | – | – | – | – | – | – | – | – | – | –
58 µg/mL (≈ 137 µM) | 2.16 | 3.43 µL/min/mg | 7.07 µL/min/mg | – | – | 1 | 11.2 mL/min/kg | CC(C)Oc1cc2nn(C34COC(C)(C3)C4)cc2cc1C(=O)Nc1cccn(C)c1=O | Dose-Dependent Effect | Dose-Dependent Effect | Dose-Dependent Effect | Dose-Dependent Effect | Dose-Dependent Effect | Dose-Dependent Effect | Dose-Dependent Effect | Dose-Dependent Effect | Dose-Dependent Effect | Dose-Dependent Effect | Dose-Dependent Effect
6.6 µg/mL (≈ 14.1 µM) | 2.61 | 3.3 µL/min/mg | < 5.3 µL/min/mg | 0.083 | 0.0127 | – | – | CC(C)Oc1nc2nn(C34COC(C)(C3)C4)cc2cc1C(=O)Nc1cccn([C@@H]2C[C@@H]2F)c1=O | – | – | – | – | – | – | – | – | – | – | –
